Source: ChEMBL document CHEMBL4368921, “Discovery of novel simplified isoxazole derivatives of sampangine as potent anti-cryptococcal agents” (2019)
In brackets after ≈: the same amount, converted by molar mass. Each block holds one molecule with its values, some of them ahead of it. Activity calls are given as the source filed them. The rule behind the calls is not given here.

Assays:
Cryptococcus neoformans [1] = test: Antifungal activity against Cryptococcus neoformans var. grubii H99 after 48 hrs by serial dilution method; format: functional
How it was run: (§1)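 Broth serial dilution per NCCLS. Medium was RPMI 1640 buffered with 0.165M MOPS, NaHCO3 (0.2%) and NaOH (0.27%). Strains were pre-grown in YPD at 30 °C with shaking. Inoculum 10³ CFU/mL; compounds in DMSO. Plates incubated at 35 °C for 48 h. MIC80 is the concentration giving 80% inhibition.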

Candida albicans = test: Antifungal activity against Candida albicans SC5314 after 48 hrs by serial dilution method; format: functional; conditions: SC5314, 48 h; how it was run: as §1
Cryptococcus neoformans [2] = test: Antifungal activity against Cryptococcus neoformans var. grubii ATCC 34877 after 48 hrs by serial dilution method; format: functional; conditions: var. grubii ATCC 34877, 48 h; how it was run: as §1
Cryptococcus neoformans [3] = test: Antibiofilm activity against Cryptococcus neoformans var. grubii H99 at 0.062 ug/mL after 24 hrs by XTT analysis relative to control; format: functional
How it was run: (§2)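 H99 cells at 1.0×10^6 CFU/mL in RPMI 1640 left to adhere 90 min at 37 °C. Non-adherent cells were removed and the wells washed three times with PBS. Fresh RPMI with drug (0.062-8 µg/mL) or drug-free control was added, then 24 h more at 37 °C. Formation rate by XTT reduction. Means ± SD of three independent experiments; ANOVA and t-test.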

Cryptococcus neoformans [4] = test: Antibiofilm activity against Cryptococcus neoformans var. grubii H99 at 0.062 to 8 ug/mL after 24 hrs by XTT analysis; format: functional, organism-based; how it was run: as §2
Cryptococcus neoformans [5] = test: Inhibition of melanin production in Cryptococcus neoformans var. grubii H99 at 16 ug/mL; format: functional, organism-based
How it was run: (§3)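 PBS-washed exponential H99 cells at 1×10^6 cells/mL in RPMI 1640 with drug. Drops placed on L-DOPA (melanin) or urea (urease) medium and incubated at 37 °C. Read-out: black versus white colonies for melanin, red medium for urease.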

Cryptococcus neoformans [6] = test: Inhibition of urease production in Cryptococcus neoformans var. grubii H99 at 64 ug/mL; format: functional, organism-based; how it was run: as §3
Cryptococcus neoformans [7] = test: Fungistatic activity against Cryptococcus neoformans var. grubii H99 at 0.25 ug/mL up to 48 hrs by time-growth curve assay; format: functional, organism-based
Cryptococcus neoformans [8] = test: Fungistatic activity against Cryptococcus neoformans var. grubii H99 up to 48 hrs by time-growth curve assay; format: functional, organism-based
How it was run: (§4)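 Exponential H99 cells at 2×10^6 cells/mL in 5 mL RPMI 1640 with drug (0.062-1 µg/mL) or DMSO control. Shaken at 200 rpm, 30 °C. Cells counted at 0, 3, 6, 9, 12, 24 and 48 h. Three independent experiments.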

Cryptococcus neoformans [9] = test: Fungicidal activity against Cryptococcus neoformans var. grubii H99 at 2 ug/mL after 48 hrs by time-kill assay; format: functional, organism-based
How it was run: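 Time-kill: PBS-washed exponential H99 cells at 2×10^6 cells/mL in 5 mL RPMI 1640 with drug, shaken (200 rpm) at 30 °C. Samples taken at 0, 6, 12, 24 and 48 h, diluted and plated on SDA. CFU counted after 48 h at 30 °C.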

Cryptococcus neoformans [10] = test: Induction of apoptosis in Cryptococcus neoformans var. grubii H99 assessed as early apoptotic cells at 0.5 ug/mL after 24 hrs by annexin V-FITC/propidium iodide staining-based flow cytometric analysis (reference value: 1.05%); format: functional
Cryptococcus neoformans [11] = test: Induction of apoptosis in Cryptococcus neoformans var. grubii H99 assessed as late apoptotic cells at 0.5 ug/mL after 24 hrs by annexin V-FITC/propidium iodide staining-based flow cytometric analysis (reference value: 0.15%); format: functional
Cryptococcus neoformans [12] = test: Induction of apoptosis in Cryptococcus neoformans var. grubii H99 assessed as necrotic cells at 0.5 ug/mL after 24 hrs by annexin V-FITC/propidium iodide staining-based flow cytometric analysis (reference value: 0.19%); format: functional
Cryptococcus neoformans [13] = test: Induction of apoptosis in Cryptococcus neoformans var. grubii H99 assessed as early apoptotic cells at 1 ug/mL after 24 hrs by annexin V-FITC/propidium iodide staining-based flow cytometric analysis (reference value: 1.05%); format: functional
Cryptococcus neoformans [14] = test: Induction of apoptosis in Cryptococcus neoformans var. grubii H99 assessed as late apoptotic cells at 1 ug/mL after 24 hrs by annexin V-FITC/propidium iodide staining-based flow cytometric analysis (reference value: 0.15%); format: functional
Cryptococcus neoformans [15] = test: Induction of apoptosis in Cryptococcus neoformans var. grubii H99 assessed as necrotic cells at 1 ug/mL after 24 hrs by annexin V-FITC/propidium iodide staining-based flow cytometric analysis (reference value: 0.19%); format: functional
Cryptococcus neoformans [16] = test: Induction of apoptosis in Cryptococcus neoformans var. grubii H99 assessed as early apoptotic cells at 2 ug/mL after 24 hrs by annexin V-FITC/propidium iodide staining-based flow cytometric analysis (reference value: 1.05%); format: functional
Cryptococcus neoformans [17] = test: Induction of apoptosis in Cryptococcus neoformans var. grubii H99 assessed as late apoptotic cells at 2 ug/mL after 24 hrs by annexin V-FITC/propidium iodide staining-based flow cytometric analysis (reference value: 0.15%); format: functional
Cryptococcus neoformans [18] = test: Induction of apoptosis in Cryptococcus neoformans var. grubii H99 assessed as necrotic cells at 2 ug/mL after 24 hrs by annexin V-FITC/propidium iodide staining-based flow cytometric analysis (reference value: 0.19%); format: functional
Cryptococcus neoformans [19] = test: Cell cycle arrest in Cryptococcus neoformans var. grubii H99 assessed as accumulation of cells at G1 phase at 0.5 ug/mL after 24 hrs by propidium iodide staining-based flow cytometric analysis (reference value: 12.24%); format: functional
How it was run: (§5)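 Exponential H99 cells washed three times with PBS and set at 5×10^5 cells/mL in RPMI 1640. Dosed 0.5, 1 or 2 µg/mL and shaken (200 rpm) at 30 °C for 24 h. Walls digested 1 h at 30 °C in PBS with 0.24% snailase, then fixed overnight in 70% ethanol. Stained with 50 µg/mL PI, 4 °C, 30 min; ~1×10^6 cells read by flow cytometry.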

Cryptococcus neoformans [20] = test: Cell cycle arrest in Cryptococcus neoformans var. grubii H99 assessed as accumulation of cells at G1 phase at 1 ug/mL after 24 hrs by propidium iodide staining-based flow cytometric analysis (reference value: 12.24%); format: functional; how it was run: as §5
Cryptococcus neoformans [21] = test: Cell cycle arrest in Cryptococcus neoformans var. grubii H99 assessed as accumulation of cells at G1 phase at 2 ug/mL after 24 hrs by propidium iodide staining-based flow cytometric analysis (reference value: 12.24%); format: functional; how it was run: as §5
Cryptococcus neoformans [22] = test: Cell cycle arrest in Cryptococcus neoformans var. grubii H99 assessed as decrease in cells at S phase at 0.5 to 2 ug/mL after 24 hrs by propidium iodide staining-based flow cytometric analysis; format: functional, organism-based; how it was run: as §5
Cryptococcus neoformans [23] = test: Fungistatic activity against Cryptococcus neoformans var. grubii H99 assessed as inhibition of cell growth at 1 ug/mL up to 48 hrs by time-growth curve assay; format: functional; conditions: read-out: GI; how it was run: as §4
Cryptococcus gattii = test: Antifungal activity against Cryptococcus gattii ATCC 14116 after 48 hrs by serial dilution method; conditions: ATCC 14116, 48 h

MIC80 (Cryptococcus neoformans [1]): 0.25 µg/mL (≈ 0.694 µM) | MIC80 (Candida albicans): > 64 µg/mL
Compound: O=C1c2ccsc2C(=O)c2c(-c3ccccc3Br)noc21

MIC80 (Cryptococcus neoformans [1]): 1 µg/mL (≈ 3.48 µM) | MIC80 (Candida albicans): > 64 µg/mL
Compound: O=C1c2ccsc2C(=O)c2c(-c3ccsc3)noc21

MIC80 (Cryptococcus neoformans [1]): 1 µg/mL (≈ 3.39 µM) | MIC80 (Candida albicans): > 64 µg/mL
Compound: Cc1ccc(-c2noc3c2C(=O)c2sccc2C3=O)cc1

MIC80 (Cryptococcus neoformans [1]): 0.5 µg/mL (≈ 1.61 µM) | MIC80 (Candida albicans): > 64 µg/mL
Compound: COc1ccccc1-c1noc2c1C(=O)c1sccc1C2=O

MIC80 (Cryptococcus neoformans [1]): 0.25 µg/mL (≈ 0.792 µM) | MIC80 (Candida albicans): > 64 µg/mL
Compound: O=C1c2ccsc2C(=O)c2c(-c3ccccc3Cl)noc21

MIC80 (Cryptococcus neoformans [1]): > 64 µg/mL | MIC80 (Candida albicans): > 64 µg/mL
Compound: O=C1c2ccsc2C(=O)c2c(-c3cccc(Br)c3)noc21

MIC80 (Cryptococcus neoformans [1]): 0.25 µg/mL (≈ 0.886 µM) | MIC80 (Candida albicans): 8 µg/mL (≈ 28.3 µM)
Compound: O=C1c2ccsc2C(=O)c2c(-c3ccccn3)noc21

MIC80 (Cryptococcus neoformans [1]): 0.031 µg/mL (≈ 0.133 µM) | MIC80 (Candida albicans): 2 µg/mL (≈ 8.57 µM) | MIC80 (Cryptococcus neoformans [2]): 0.12 µg/mL (≈ 0.514 µM) | MIC80 (Cryptococcus gattii): 0.25 µg/mL (≈ 1.07 µM)
Compound: CCc1noc2c1C(=O)c1sccc1C2=O
Activity (Cryptococcus neoformans [3]): >80% | Activity (Cryptococcus neoformans [4]): Active | inhibition (Cryptococcus neoformans [5]): Active | inhibition (Cryptococcus neoformans [6]): Active | Activity (Cryptococcus neoformans [7]): Active | Activity (Cryptococcus neoformans [8]): Dose-dependent effect | Activity (Cryptococcus neoformans [9]): Active | Activity (Cryptococcus neoformans [10]): 20.49% | Activity (Cryptococcus neoformans [11]): 3.33% | Activity (Cryptococcus neoformans [12]): 1.35% | Activity (Cryptococcus neoformans [13]): 39.23% | Activity (Cryptococcus neoformans [14]): 5.39% | Activity (Cryptococcus neoformans [15]): 0.51% | Activity (Cryptococcus neoformans [16]): 50.7% | Activity (Cryptococcus neoformans [17]): 6.78% | Activity (Cryptococcus neoformans [18]): 0.32% | Activity (Cryptococcus neoformans [19]): 50.21% | Activity (Cryptococcus neoformans [20]): 49.14% | Activity (Cryptococcus neoformans [21]): 48.61% | Activity (Cryptococcus neoformans [22]): Active | inhibition of growth at 1 µg/mL (Cryptococcus neoformans [23]): 100%

MIC80 (Cryptococcus neoformans [1]): 0.12 µg/mL (≈ 0.485 µM) | MIC80 (Candida albicans): 4 µg/mL (≈ 16.2 µM) | MIC80 (Cryptococcus neoformans [2]): 0.12 µg/mL (≈ 0.485 µM) | MIC80 (Cryptococcus gattii): 0.25 µg/mL (≈ 1.01 µM)
Compound: CCCc1noc2c1C(=O)c1sccc1C2=O
Activity (Cryptococcus neoformans [4]): Active

MIC80 (Cryptococcus neoformans [1]): > 64 µg/mL | MIC80 (Candida albicans): > 64 µg/mL
Compound: O=C1c2ccsc2C(=O)c2c(-c3ccc(Br)cc3)noc21

MIC80 (Cryptococcus neoformans [1]): 0.25 µg/mL (≈ 0.835 µM) | MIC80 (Candida albicans): > 64 µg/mL
Compound: O=C1c2ccsc2C(=O)c2c(-c3ccccc3F)noc21

MIC80 (Cryptococcus neoformans [1]): 0.25 µg/mL (≈ 1 µM) | MIC80 (Candida albicans): 8 µg/mL (≈ 32.1 µM) | MIC80 (Cryptococcus neoformans [2]): 0.25 µg/mL (≈ 1 µM) | MIC80 (Cryptococcus gattii): 0.5 µg/mL (≈ 2.01 µM)
Compound: COCc1noc2c1C(=O)c1sccc1C2=O
